For orientation: IC50 means the midpoint of a concentration-inhibition curve. The low end stands for inhibition by little substance, the high end for a need for much substance.

The assay deals with Platelet. Nature of the assay: Inhibition of serotonin release in bovine platelets. It is filed as functional, cell-based. Conditions: Bos taurus. The method in brief: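 Bovine platelets loaded with [14C]serotonin by incubating cattle venous blood, taken up by active transport. Platelet-rich plasma prepared at a standard platelet concentration by centrifugation and dilution, then preincubated with the sesquiterpene lactones. Adenosine diphosphate added to trigger aggregation and degranulation. Reaction stopped after 6 min with ice-cold acetylsalicylic acid. Released serotonin monitored and IC50 determined.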

`C=C1C(=O)O[C@H]2[C@H]1[C@H](OC(=O)C1(C)OC1C)C[C@@]1(C)[C@H](O)C[C@H]3O[C@@]3(C)[C@H]21` (some centres undefined): it took 17.7 µM to reach half-maximal inhibition (IC50). `C=C1C(=O)O[C@H]2[C@H]1[C@H](OC(=O)C1(C)OC1C)C[C@@]1(C)[C@H](O)CC=C(C)[C@H]21` (some centres undefined) yielded an IC50 of 7.09 µM. The figure for `CC1=CC[C@@H](O)[C@]2(C)CC[C@@H]3[C@H](OC(=O)[C@H]3C)[C@@H]12` is over 200 µM; for `C=C1[C@@H](O)C[C@@H]2[C@H](OC(=O)[C@H]2C)[C@H]2[C@H](C)C(=O)C[C@@H]12` it is over 454 µM. The figure for `C=C1CC[C@@H](O)[C@]2(C)CC[C@@H]3[C@H](OC(=O)[C@H]3C)[C@@H]12` is over 210 µM. In the case of `C=C1C(=O)O[C@@H]2[C@H]3C(=C)[C@@H](O)C[C@H]3C(=C)C[C@H](OC(=O)[C@@]3(C)CO3)[C@@H]12`, inhibition was half-maximal at 6.32 µM (IC50). The figure for `C=C1C(=O)O[C@H]2[C@H]1[C@H](OC(=O)C1(C)OC1C)C[C@@]1(C)[C@H](O)CCC(=C)[C@H]21` (some centres undefined) is 10.1 µM; for `C=C1C(=O)O[C@H]2C[C@@H](C)[C@@H]3CCC(=O)[C@@]3(C)[C@H](O)[C@H]12` it is 60.1 µM; for `C=C1C[C@@H](O)[C@@H]2[C@H](OC(=O)[C@H]2C)[C@H]2[C@H](C)[C@@H](O)C[C@@H]12` it is over 488 µM. For `C=C1C(=O)O[C@@H]2[C@H]3O[C@]3(C)CCC[C@H](C)CC[C@@H]12`, inhibition was half-maximal at 40.6 µM (IC50). For the molecule `C[C@@H]1C(=O)O[C@H]2[C@H]1CC[C@@]1(C)O[C@@H]1CC[C@@]1(C)O[C@H]21`, the IC50 is over 413 µM. With `C=C1C(=O)O[C@H]2[C@H]1[C@H](OC(=O)C(C)(O)C(C)O)C[C@@]1(C)[C@H](O)CCC(=C)[C@H]21` (some centres undefined) the figure was 9.52 µM.

For the molecule `C=C(C(=O)O[C@@H]1C[C@@]2(C)[C@H](O)CC=C(C)[C@@H]2[C@H]2OC(=O)C(=C)[C@@H]21)C(C)O` (some centres undefined), the IC50 amounted to 26.7 µM. The figure for `C=C1C(=O)O[C@@H]2C3O[C@]3(C)CC/C=C(\C)CC[C@@H]12` (some centres undefined) is 3.03 µM. The figure for `C=C1C(=O)O[C@@H]2/C=C(\C)CC[C@H]3O[C@]3(C)CC[C@@H]12` [1,10-EPOXYCOSTUNOLIDE] is 121 µM; for `C=C1C(=O)O[C@@H]2C3=C(C)CC[C@@H](O)[C@]3(C)C[C@@H](OC(=O)C3(C)OC3C)[C@@H]12` (stereo partly drawn) [1BETA-HYDROXY-8BETA-EPOXYANGELOYLOXYARBUSCULIN B] it is 6.66 µM. The figure for `C/C1=C\CC[C@@]2(C)O[C@@H]2[C@H]2OC(=O)[C@@H](C)[C@@H]2CC1` [11BETA,13-DIHYDRO-PARTHENOLIDE] is over 400 µM; for `C=C1C(=O)O[C@@H]2/C=C(\CO)CC/C=C(\CO)C[C@H](OC(=O)C(C)C)[C@@H]12` [ALATOLIDE] it is 5.77 µM; for `C=C1C(=O)O[C@H]2[C@H]1CC[C@@](C)(O)[C@]13O[C@H]1[C@H]1O[C@@]1(C)[C@H]23` [ARTECANIN] it is over 135 µM. On to `C=C1C(=O)O[C@@H]2C[C@@]3(C)[C@H](O)CCC(=C)[C@@H]3C[C@H]12` [ASPERILIN], for which the IC50 is 57.6 µM. The figure for `C=C1C(=O)O[C@@H]2C[C@H](C)[C@@H]3[C@@H](O)CC(=O)[C@@]3(C)C[C@H]12` [BURRODIN] is 251 µM. The figure for `C=C1C(=O)O[C@H]2[C@H]1[C@@H](OC(=O)[C@](C)(O)CCl)CC(=C)[C@@H]1C[C@H](O)[C@](O)(CCl)[C@H]21` [CENTAUREPENSIN] is 6.06 µM; for `C=C1C(=O)O[C@@H]2/C=C(/COC(C)=O)CC[C@H](OCC)C3=C[C@@H](OC3=O)[C@@H]12` [CINERENIN ACETATE] it is 2.04 µM. With `C=C1C(=O)O[C@@H]2/C=C(/CO)CC[C@H](OCC)C3=C[C@@H](OC3=O)[C@@H]12` [CINERENIN] the figure was 3.52 µM.

`C=C1C(=O)O[C@@H]2/C=C(\CO)CC/C=C(\C)C[C@H](OC(=O)C(=C)[C@H](O)CO)[C@@H]12` [CNICIN] yielded an IC50 of 3.52 µM. Molecule `C=C1C(=O)O[C@@H]2[C@H]1[C@@H](OC(C)=O)C[C@H](C)[C@@H]1CCC(=O)[C@@]21C` [CONFERTIFLORIN] yielded an IC50 of 8.88 µM.

As for `C=C1C(=O)O[C@@H]2[C@H]1CC[C@H](C)[C@]1(O)CCC(=O)[C@@]21C` [CORONOPILIN], the IC50 is 249 µM.

In turn, `C=C1C(=O)O[C@H]2[C@H]1[C@H](OC(=O)[C@@]1(C)O[C@H]1C)[C@@H](OC(C)=O)/C(C(=O)OC)=C\CC[C@@]1(C)O[C@H]21` [ENHYDRIN] returned an IC50 of 8.76 µM. `C=C1C(=O)O[C@H]2C[C@@H](C)[C@@H]3C[C@@H](O)[C@H](O)[C@@]3(C)[C@H](O)[C@H]12` [GEIGERININ] showed an IC50 of 73.4 µM. As for `C=C(C)C(=O)O[C@@H]1C[C@@H](OC(C)=O)C(=O)CC[C@]2(C)O[C@H]2[C@@H]2OC(=O)C(COC(C)=O)=C21` [GLAUCOLIDE A], the IC50 is 20.9 µM. As to `C=C1C(=O)O[C@H]2[C@H]1[C@@H](O)CC(=C)[C@@H]1CC(=O)[C@@H](C)[C@H]21` [GROSSHEIMIN], the IC50 amounted to 22.2 µM.

For the molecule `C=C1C(=O)O[C@@H]2C[C@@H](C)[C@@H]3C=CC(=O)[C@@]3(C)[C@@H](O)[C@H]12` [HELENALIN], the IC50 came to 4.28 µM. The figure for `C=C(C(=O)O)[C@@H]1CC[C@@]2(C)CCC[C@@](C)(O)[C@@H]2C1` [ILICIC ACID] is over 614 µM.

Take `C=C1C(=O)O[C@H]2C[C@H](C)[C@@H]3C(OC(C)=O)CC(OC(C)=O)[C@@]3(C)[C@@H](O)[C@H]12` (some centres undefined) [INUCHINENOLIDE C]: the IC50 worked out at 33.5 µM. With `C=C1C(=O)O[C@@H]2C[C@@]3(C)CCCC(=C)[C@@H]3C[C@H]12` [ISOALANTOLACTONE] the figure was over 516 µM; with `C=C1C(=O)O[C@H]2C[C@@H](C)[C@@H]3C=CC(=O)[C@@]3(C)[C@H](OC(C)=O)[C@H]12` [LINIFOLIN A], 11.4 µM; with `C=C1C(=O)O[C@@H]2/C=C(\C)[C@@H]3O[C@@H]3/C=C(/C(=O)OC)[C@H](O)[C@@H](OC(=O)[C@]3(C)O[C@@H]3C)[C@@H]12` [MELAMPODIN A], 4.68 µM. Turning to `C=C1C(=O)O[C@@H]2[C@H]1CC[C@H](C)[C@]1(O)C=CC(=O)[C@@]21C` [PARTHENIN], the IC50 was 129 µM. For `C=C1C(=O)O[C@@H]2[C@H]1CC[C@H](C)[C@]1(CCC(=O)O1)[C@@]2(C)O` [PSILOSTACHYIN A], the IC50 stood at 44.1 µM.

On to `C=C1C(=O)O[C@@H]2C[C@@]3(C)C[C@@H](O)[C@H](O)C(=C)[C@@H]3C[C@H]12` [PULCHELLIN C], for which the IC50 was over 416 µM. With `C=C1C(=O)O[C@H]2[C@H]1[C@@H](OC(=O)[C@]1(C)CO1)CC(=C)[C@@H]1C[C@H](O)[C@]3(CO3)[C@H]21` [REPIN] the figure was 9.24 µM.

For `C=C1CC[C@@H](O)[C@]2(C)CC[C@H]3C(=C)C(=O)O[C@@H]3[C@@H]12` [REYNOSIN], the IC50 stood at 271 µM. On to `C=C1C(=O)O[C@@H]2/C=C(\CO)CC/C=C(\C)C[C@H](O)[C@@H]12` [SALONITENOLIDE], for which inhibition was half-maximal at 10.2 µM (IC50). For `C=C1C(=O)O[C@@H]2[C@H]3C(C)=CC[C@@H](O)[C@]3(C)CC[C@@H]12` [SANTAMARIN], the IC50 amounted to 84.9 µM. In turn, `CC1=C2[C@H]3OC(=O)[C@@H](C)[C@@H]3CC[C@@]2(C)C=CC1=O` [SANTONIN] came in with an IC50 of over 568 µM. For the molecule `C=C1C(=O)O[C@@H]2C/C(C=O)=C/CC/C(C)=C/[C@@H](O)[C@H]12` [SCHKUHRIOLIDE], the IC50 worked out at 278 µM. The molecule `C=C1C(=O)O[C@H]2[C@H]1[C@@H](OC(=O)/C(=C/CO)CO)C/C(C)=C/CC[C@@]1(C)O[C@H]21` [STIZOLICIN] displayed an IC50 of 5.82 µM. In turn, `C=C1C(=O)O[C@H]2CC(=C)[C@@H](O)CC/C(C)=C/[C@@H](O)[C@H]12` [TATRIDIN B] gave an IC50 of 27 µM.

`C=C1C(=O)O[C@@H]2C[C@@]3(C)CCCC(=C)[C@]3(O)C[C@H]12` [TELEKIN] gave an IC50 of over 564 µM. With `C[C@@H]1C[C@@H]2OC(=O)[C@]3(C)[C@H]2[C@@H](OC3(C)O)[C@]2(C)C(=O)C=C[C@@H]12` (some centres undefined) [TENULIN] the figure was 361 µM; with `C=C1C(=O)O[C@H]2/C=C(\C)[C@@H](OC(C)=O)C/C=C(\C)C[C@@H](OC(=O)C3(C)OC3C)[C@@H]12` (some centres undefined) [URSINIOLIDE A], 1.78 µM. With `C=C1C(=O)O[C@H]2/C=C(\C)[C@@H](OC(C)=O)C/C=C(\C)C[C@@H](OC(=O)C(C)(O)C(C)OC(C)=O)[C@@H]12` (some centres undefined) [URSINIOLIDE B] the figure was 5.3 µM. `C=C(C(=O)OC)[C@@H]1CC[C@@]2(C)CCC[C@@](C)(O)[C@@H]2C1` [VACHANIC ACID METHYLESTER] showed an IC50 of 201 µM. Regarding `C=C1C(=O)O[C@H]2C[C@H](C)[C@@H]3CC(=O)C(C)=C3C[C@H]12` [XERANTOLIDE], the IC50 was found to be 101 µM.

Source of the values: ChEMBL document CHEMBL1143197, “Neural networks as valuable tools to differentiate between sesquiterpene lactones' inhibitory activity on serotonin release and on NF-kappaB” (J Med Chem, 2008).
